Laboratory results taken from ChEMBL document CHEMBL4190293, “Anti-inflammatory Meroterpenoids from Baeckea frutescens” (J Nat Prod, 2017).
Active and inactive are the calls of the source. The calls are words filed in the database; no cut-off is given here.

How the values were obtained:
RAW264.7 [1] = test: Antiinflammatory activity in mouse RAW264.7 cells assessed as inhibition of LPS-stimulated nitric oxide production pretreated for 2 hrs followed by LPS-stimulation measured after 20 hrs by Griess assay; format: functional, cell-based
Summary of the method: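 Murine RAW 264.7 macrophages in DMEM with 10% FBS, seeded at 1 × 10^5 cells/well and grown 12 h. Pretreated with compound for 2 h, then given LPS (1 μg/mL) for 20 h; L-NMMA as positive control. Supernatant nitrite mixed 1:1 with Griess reagent, 10 min at room temperature, absorbance read at 540 nm. IC50 from three independent replicates. Viability checked by Alamar Blue after 20 h.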

RAW264.7 [2] = test: Antiinflammatory activity in mouse RAW264.7 cells assessed as inhibition of LPS-stimulated TNFalpha expression pretreated for 2 hrs followed by LPS-stimulation measured after 18 hrs by ELISA; format: functional, cell-based
Summary of the method: (§1)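 RAW 264.7 cells seeded at 1 × 10^6 cells/well in serum-free DMEM for 12 h. Cells pretreated with test compound at 0.2, 0.4 or 0.8 μM for 2 h, then stimulated with LPS (1 μg/mL) for 18 h. TNF-α and IL-6 in the culture supernatant measured by ELISA kit. Mean ± SD of three independent experiments; one-way ANOVA with Dunnett's post hoc test.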

RAW264.7 [3] = test: Antiinflammatory activity in mouse RAW264.7 cells assessed as inhibition of LPS-stimulated IL-6 expression at 0.2 to 0.8 uM pretreated for 2 hrs followed by LPS-stimulation measured after 18 hrs by ELISA; format: functional, cell-based; summary of the method: as §1
[4] = target: Transcription factor p65 (Mus musculus) (UniProt Q04207); test: Inhibition of NF-kappaB p65 nuclear translocation in LPS-stimulated mouse RAW264.7 cells pretreated for 2 hrs followed by LPS-stimulation measured after 16 hrs by Western blot analysis; format: cell-based
Summary of the method: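 RAW 264.7 cells exposed to compound at 0.2, 0.4 or 0.8 μM for 2 h, then given 1 μg/mL LPS, or left unstimulated, for 16 h. Lysates made in RIPA buffer, protein quantified by BCA, run on 10% SDS-PAGE and transferred to PVDF. Blots probed for NF-κB p65 with lamin B as internal control, primary antibodies at 4 °C overnight. Mean ± SD of three independent experiments.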

Transcription factor p65 (Mus musculus), sequence (Q04207 whole entry): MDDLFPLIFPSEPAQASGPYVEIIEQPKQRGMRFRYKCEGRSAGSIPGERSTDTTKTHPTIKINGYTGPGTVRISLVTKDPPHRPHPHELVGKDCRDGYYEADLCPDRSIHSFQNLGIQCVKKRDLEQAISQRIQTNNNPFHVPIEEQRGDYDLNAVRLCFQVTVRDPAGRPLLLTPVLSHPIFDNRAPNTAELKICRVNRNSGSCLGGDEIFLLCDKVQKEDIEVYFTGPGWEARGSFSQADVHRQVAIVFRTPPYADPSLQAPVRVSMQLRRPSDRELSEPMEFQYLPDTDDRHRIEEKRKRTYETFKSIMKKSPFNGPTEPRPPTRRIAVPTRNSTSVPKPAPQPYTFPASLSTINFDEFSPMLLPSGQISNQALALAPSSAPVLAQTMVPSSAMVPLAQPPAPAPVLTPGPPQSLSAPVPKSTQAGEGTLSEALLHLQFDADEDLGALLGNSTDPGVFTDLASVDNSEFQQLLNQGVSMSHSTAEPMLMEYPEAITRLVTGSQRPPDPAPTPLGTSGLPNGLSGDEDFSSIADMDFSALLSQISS

Row | Structure (SMILES) | IC50 (RAW264.7 [1]) [µM] | also measured
1 | C=C1CC[C@@H]2[C@H](C(C)C)C3=C(O[C@@]2(C)CC[C@@H]2[C@@H]1CC2(C)C)C(C)(C)C(OC)=C(C)C3=O | > 50 | –
2 | CNC(=N)NCCC[C@H](N)C(=O)O [TILARGININE] | 30.9 | –
3 | COC1=C(C)C2=C(C(=O)C1(C)C)[C@@H](C(C)C)C[C@]1(CC[C@@]3(C(C)C)C[C@@H]13)O2 | 0.36 | inhibition (RAW264.7 [2]): Dose-dependent effect; inhibition (RAW264.7 [3]): inactive; inhibition [4]: Dose-dependent effect
4 | COC1=C(C)C(=O)[C@]2(CC(CCC=C(C)C)=CC[C@H]2C(C)C)C(=O)C1(C)C (racemic) | 6.5 | –
5 | COC1=C(C)C(=O)C2=C(O[C@]3(CC[C@@H]4C[C@@H]3C4(C)C)C[C@@H]2C(C)C)C1(C)C | 3.7 | –
6 | COC1=C(C)C(=O)C2=C(O[C@@]3(CC[C@]45[C@H]([C@H](C(C)C)CC[C@H]4C)[C@@H]35)C[C@@H]2C(C)C)C1(C)C | 15.2 | –
7 | COC1=C(C)C(=O)C2=C(O[C@@]3(C=C4[C@H](C(C)C)CC[C@@H](C)[C@H]4CC3)C[C@@H]2C(C)C)C1(C)C | 18.8 | –
8 | COC1=C(C)C(=O)C2=C(O[C@@]3(C=C4[C@H](C(C)C)CC[C@@H](C)[C@H]4CC3)C[C@H]2C(C)C)C1(C)C | > 50 | –
9 | COC1=C(C)C(=O)C2=C(O[C@]3(C=C4[C@H](C(C)C)CC[C@@H](C)[C@H]4CC3)C[C@@H]2C(C)C)C1(C)C | > 50 | –
10 | COC1=C(C)C2=C(C(=O)C1(C)C)[C@H](C(C)C)C[C@@]1(CC[C@@]3(C(C)C)C[C@@H]13)O2 (racemic) | 1.8 | –
11 | COC1=C(C)C(=O)C2=C(O[C@]3(CC[C@]45[C@H]([C@H](C(C)C)CC[C@H]4C)[C@@H]35)C[C@H]2C(C)C)C1(C)C | 30.5 | –
12 | COC1=C(C)C(=O)[C@@]2(CC=C(CCC=C(C)C)C[C@H]2C(C)C)C(=O)C1(C)C (racemic) | 2.07 | –
